Data: PubChem BioAssay AID720543 (The Scripps Research Institute Molecular Screening Center, 2013)
About 2,000 (0.54%) of roughly 370,000 compounds were called active.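 Rule for the calls: active = inhibition exceeding the mean over every tested compound plus 3 SD (cut at about 30% in these data); inactive = the rest.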 This excerpt belongs to a sample that is enriched for actives.

These compounds were tested against (Lyso)-N-acylphosphatidylethanolamine lipase (Mus musculus) (UniProt Q8VD66) (assay: ABHD4 inhibitors, primary screen, biochemical, fluorescence polarization, mouse (AID 720543;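 note: 0% = plate median of compound wells and 100% = S159A mutant with DMSO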)). Settings: purified mABHD4, FP-Rh probe fluorescence polarization; at 8.92 µM; stronger effect = higher value.
Sequence of (Lyso)-N-acylphosphatidylethanolamine lipase (Mus musculus) (Q8VD66 whole entry, looked up): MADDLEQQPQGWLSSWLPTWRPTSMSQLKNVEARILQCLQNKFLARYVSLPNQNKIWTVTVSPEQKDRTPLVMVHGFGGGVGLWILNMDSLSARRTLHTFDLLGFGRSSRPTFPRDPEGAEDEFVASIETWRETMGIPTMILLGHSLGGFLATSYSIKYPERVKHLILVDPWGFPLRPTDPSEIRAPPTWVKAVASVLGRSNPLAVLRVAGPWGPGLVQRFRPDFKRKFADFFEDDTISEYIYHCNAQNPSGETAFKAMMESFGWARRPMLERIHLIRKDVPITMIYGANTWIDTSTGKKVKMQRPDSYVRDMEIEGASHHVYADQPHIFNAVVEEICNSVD
In short: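 Material: mouse ABHD4 enzyme, wild type; Benchmarks: S159A mutant high control, sample median low control; Buffer or medium: HEPES pH 7.0, NaCl, Pluronic buffer; Signal: fluorescence polarization; Read-out: percent inhibition of probe binding, normalized to plate controls; Timing: pre-incubation 45 min, probe exposure 60 min, at 25 °C; Dosing: 8.92 µM, single dose.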

inhibition, inactive:
Cc1ccc(S(=O)(=O)N(C)C)cc1NC(=O)COC(=O)C1COc2ccccc2O1 (stereo unspecified) -2.17%
O=C(O)C1C2CC2CN1C(=O)c1ccc(Cl)cc1Cl (stereo unspecified) 0.74%
Cc1[nH]nc2c1C(c1ccc(Br)cc1)NC2=O (stereo unspecified) 7.99%
O=C1CC[C@@]23CCCN2C(=O)CCC[C@H]3[C@H]1Cc1ccccc1 -0.8%
COC(=O)c1cc2c(c3c4cc(F)ccc4n(S(=O)(=O)c4ccccc4)c13)C(=O)N(Cc1ccccc1OC)C2 -11.3%
CC(C)NC(=O)/C(C#N)=C\c1ccc(N(C)C)c(Br)c1 3.76%
Cc1ccc(S(=O)(=O)N2CCCC2C(=O)NCc2ccco2)cc1 (stereo unspecified) 5.4%
Nc1ncnc2c1ncn2[C@@H]1O[C@H](CNS(=O)(=O)c2ccc(-c3ccno3)s2)[C@@H](O)[C@H]1O -3.46%
Cc1cc(Cl)c(S(=O)(=O)Nc2ccc3c(c2)OCCO3)cc1OCC(N)=O -2.74%
O=C(C1CCCO1)N1CCN(S(=O)(=O)c2ccc(Br)cc2)CC1 (stereo unspecified) 1.47%
COc1cc(C(=S)NC2CCCCC2)ccc1O 0.73%
Nn1c(SCC(=O)N2c3ccccc3Sc3ccccc32)nnc1-c1n[nH]c2c1CCC2 -15.8%
COC(=O)[C@]12C[C@H](CC(=O)NCc3cccc4ccccc34)C(=O)N(CCc3ccc(OC)c(OC)c3)C1=C[C@H](C1CCCC1)O[C@@H]2C -10.3%
COc1ccc(-n2c(SCC(=O)Nc3ccc4cn[nH]c4c3)nnc2-c2cccnc2)cc1 0.5%
COCCNC(=S)c1ccc(OC)cc1 4.41%
Cc1cccc(-n2cnc(C(=O)Nc3cccnc3)c2)n1 -2.09%
O=C(CSc1nc2ccccc2s1)N=Nc1c(O)[nH]c2ccccc12 -11.2%
CCCNC(=O)CN(Cc1ccccc1F)S(=O)(=O)c1ccc(C)cc1 -5.78%
O=C1c2ccccc2C(=O)C1C(=O)C1CC1 10.5%
Cc1cc(C)n2ncc(C(=O)Nc3ccc4c(c3)OCCO4)c2n1 1.04%
CSc1ccc(C=Nn2c(-c3ccc(F)cc3)n[nH]c2=S)cc1 0.61%
CC(C)(C)c1ccc(C(=O)Nc2cc(Cl)c(Br)cc2C(=O)O)cc1 -156%
COCC(=O)Nc1c(C(=O)N2CCCC2)oc2ccccc12 -0.25%
COC(=O)C1CN(CC(C)C)CCS(=O)(=O)N1Cc1ccc(F)cc1 (stereo unspecified) 0.68%
Brc1c(CSc2nncc3ccccc23)nc2ccccn12 -3.21%
CCOc1ccccc1NS(=O)(=O)c1c[nH]c(C(=O)OC)c1 -5.46%
Cc1ccc(Cn2cc(CN3[C@@H](CC(C)C)COc4ccc(Cl)cc4S3(=O)=O)nn2)cc1 4.37%
NC(=O)C1CCN(C(=O)c2cc(S(=O)(=O)N3CCN(c4ccccc4)CC3)ccc2Cl)CC1 6.55%
C[C@H](C(=O)N(C)c1ccccc1)[C@@H](O)c1ccc(Cl)cc1 0.42%
Cc1cc(C)nc(NC(=S)N2CCN(c3ccc(C(F)(F)F)cn3)CC2)c1 8.35%
O=C(C(=O)N1CCC(CNC(=O)c2cccnc2Cl)CC1)c1cccs1 2.01%
CCOC(=O)C1=C(C)NC(SC)=NC1c1ccccc1 (stereo unspecified) 4.01%
c1csc(-c2nnc(COc3ccc4c(c3)OCO4)o2)c1 2.17%
CCOC(=O)C1CCN(C(=O)C(C)(C)NC(=O)Nc2ccccc2Cl)CC1 -3.65%
CCCc1ccc(C(O)c2ncc(-c3cccc(OC)c3)[nH]2)cc1 (stereo unspecified) -9.64%
COc1ccc(Cn2ccc3ccc(-c4ccc5ccn(Cc6ccccc6C)c5c4)cc32)cc1 7.66%
CN1C(=O)c2cc(NS(C)(=O)=O)ccc2OC[C@@H]2O[C@@H](CC(=O)NCc3ccc(-c4ccccc4)cc3)CC[C@H]21 3.8%
O=C(COC(=O)c1ncc(Cl)c(Cl)c1Cl)NC1CCS(=O)(=O)C1 (stereo unspecified) 2.44%
CCCC1CCC2(CCCN2CCOC(=O)NCc2ccccc2)CC1 (stereo unspecified) -7.41%
COC(=O)C[C@@H]1CC[C@@H]2[C@@H](COc3ccc(NC(=O)Nc4ccc(F)c(F)c4)cc3C(=O)N2C)O1 4.06%
COC(=O)[C@H](C(C)C)N(CCc1cn(Cc2ccccc2)nn1)S(=O)(=O)c1ccc(F)cc1Br -6.45%
O=C(CSc1nnc(-c2ccccn2)n1-c1ccc(Cl)cc1)Nc1ccccc1-c1ccccc1 -9.15%
CCC1(C)Cc2c(sc3nnn(CC(=O)Nc4ccc(Cl)cc4)c(=O)c23)CO1 (stereo unspecified) -18.9%
COc1cc(/C=C/C(=O)n2cnc3ccccc32)cc(OC)c1OC -5.44%
CC(=O)Nc1ccc(NC(=O)CSC2=NS(=O)(=O)c3ccccc3N2)cc1 0.67%
O=c1cnnc(Nc2ccccc2)[nH]1 4.6%
COC(=O)C1=C(C(=O)OC)C2C=C(C(C)C)C1C(=O)C2(C)O (stereo unspecified) -1.36%
COCCCNC(NC(=O)c1ccc(C)cc1)C(Cl)(Cl)Cl (stereo unspecified) -5.04%
COc1ccc(C(=O)CSc2nnc(-c3cnccn3)n2-c2ccc(C)cc2)cc1 -7.18%
O=C(c1ccc2c(c1)N(Cc1ccc(F)cc1)C(=O)CS2)N1CCOCC1 -7.7%
Nc1[nH]c(C(=O)c2ccccc2)c(-c2ccncc2)c1C(=O)NCc1cccc2ccccc12 -0.51%
CCC[C@H]1C(=O)CC[C@@]23CCCN2C(=O)CCC[C@@H]13 -0.16%
CC1CCCN(S(=O)(=O)c2ccc(-c3ccc(=O)[nH]n3)o2)C1 (stereo unspecified) -2.46%
CCOC(=O)C1CCN(C(=O)C(C)(C)NC(=O)Nc2ccc(F)c(F)c2)CC1 -6.47%
O=C(N[C@@H]1C/C=C\C[C@@H](CC(=O)N(CCO)Cc2ccccc2)C(=O)N[C@H](Cc2ccccc2)COC1=O)OCC1c2ccccc2-c2ccccc21 7.4%
CC(C)CNS(=O)(=O)CC1NCCc2ccccc21 (stereo unspecified) 3.38%
Cc1sc2nc(SCC(=O)c3ccc(O)c(O)c3)n(Cc3ccco3)c(=O)c2c1C 4.55%
Cc1ccc(CN2CCCCC(NC(=O)C3CCCCC3)C2=O)cc1 (stereo unspecified) -4.62%
CC(=O)Nc1nc2ncccn2c1-c1ccc(C(F)(F)F)cc1 5.78%
CCc1ccc(-c2nn(-c3ccccc3C)cc2C(=O)N2CCN(C3CCS(=O)(=O)C3)CC2)cc1 (stereo unspecified) 5.26%
CN(C1CCS(=O)(=O)C1)S(=O)(=O)c1ccc2ccccc2c1 (stereo unspecified) 3.99%
CCCC(=O)N1c2ccc(-c3csc(N)n3)cc2CC1C (stereo unspecified) 6.5%
COCCn1c(N)c(NCc2ccccc2)c(=O)[nH]c1=O 7.29%
CC(=O)C1=C(C)NC(=O)NC1c1cc(Br)ccc1OCC#N (stereo unspecified) 4.75%
CC(=O)Nc1ccc(NC(=O)c2ccc3c(c2)C(=O)N(c2ccccc2C)C3=O)cc1 -1.82%
Cc1ccccc1OCC(=O)NCC(=O)OCC(=O)c1ccc2ccccc2c1 3.01%
O=C(CSc1nc2ccccc2s1)NN=Cc1ccc(O)cc1O 0.63%
COc1ccc(-n2c(SCC(=O)NC3CCCC3)nnc2-c2ccncc2)cc1 3.8%
CC1CN(Cc2nc3c(c(=O)n(C)c(=O)n3C)n2Cc2cccc(Cl)c2)CC(C)O1 (stereo unspecified) 4.39%
CCOC(=O)[C@H]1[C@H]2COc3ccc(Cl)cc3[C@@H]2N2C(=O)c3cc(C)ccc3NC(=O)[C@@]12C 2.18%

inhibition, active:
CNC(=S)NNC(=O)c1oc2nc(-c3ccccc3)cc(-c3ccco3)c2c1N 37.3%
O=[N+]([O-])c1cc(Br)c(O)c(/C=N/Nc2nc3ccccc3s2)c1 38.8%
Cc1oc2cc(Br)c(O)c(Br)c2c1C(=O)c1ccccc1 44.9%
Cc1cc2nc3c(=O)n(Cc4ccccc4)c(=O)[nH]c3nc2cc1N 56.4%
Nc1[nH]c(C(=O)c2ccc(Br)cc2)c(-c2ccc3c(c2)OCO3)c1C(=O)NCCc1c[nH]c2ccccc12 48.9%
COc1ccc(Br)cc1/C=N/Nc1ccc(Cl)c(C(=O)O)c1 40.3%
O=C(O)c1ccc(N/N=C/c2cn(-c3ccccc3)nc2-c2cccs2)cc1 34.6%
C=C1c2c(Cl)ccc(O)c2C(O)=C2C(=O)[C@]3(O)C(O)=C(C(N)=O)C(=O)[C@@H](N(C)C)[C@@H]3[C@@H](O)C12 (stereo partly specified) 69.7%
Oc1ccc(N=Cc2c(O)ccc3ccccc23)cc1 51.1%
Cc1cc(C(=O)N/N=C/c2ccc(O)c([N+](=O)[O-])c2)c(C)n1-c1ccc(F)cc1 37.5%
CC1CCN(c2ccc(C(=O)O)cc2NS(=O)(=O)c2ccc(Br)s2)CC1 40.3%
CCC(C)Cn1c(O)cc2nn(-c3nc4ccccc4s3)c(=O)c-2c1C (stereo unspecified) 44.6%
COc1cc(C(=O)Nn2c(O)c(C3=c4ccccc4=NC3=O)sc2=S)ccc1O 57.7%
Oc1ccc2ccccc2c1N=Nc1nccs1 61.8%
CC(C)COC(=O)n1c(=O)oc2ccc(S(=O)(=O)N3CCCCC3)cc21 42.3%
CN1C(=O)c2cccc3c(N)ccc(c23)C1=O 32.9%
